# Source: PubChem
# Rin1 Abl inh = blocks binding of human Rin1 to Abl; P00519+Q13671; TR-FRET Rin1/Abl binding, biochemical; inhibition, % at 7.35 µM; actives 0.4% (n = 360,000); in the data active = inhibition above about 5%, passing the limit was not always enough
# SKN-1 block = blocks SKN-1 activity in C. elegans; C. elegans VP596 Pgst-4::GFP/RFP ratio, acrylamide-induced, 24 h; inhibition, % at 21.8 µM; actives 0.49% (n = 360,000);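 active = interference check ratio from 0.5 to 1.5 plus GFP to RFP signal ratio inhibition reaching or exceeding a fixed threshold, cut at about 30% in these data, passing the limit was not always enough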
# TbMetRS inhib = Trypanosoma brucei MetRS inhibition. AID 624268. purified T. brucei MetRS, ATP depletion, Kinase-Glo luminescence. inhibition, % at 11.9 µM. actives 0.4% (n = 360,000);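 active = inhibition above a per-plate cutoff of the control wells' mean inhibition plus 3 SD, cut at about 5.5% in these data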;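 note: 0% = DMSO wells median and 100% = median of wells with control inhibitor compound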
#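 System: purified T. brucei MetRS enzyme / Detection: Kinase-Glo luciferase luminescence reporting remaining unconsumed ATP / Medium: HEPES buffer with MgCl2, KCl, DTT, spermine, BSA, pyrophosphatase / Replication: singlicate, one well per compound / Evaluation: percent inhibition relative to median high and low control wells / Schedule: 2 h aminoacylation at 25 °C after 15 min preincubation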
# Arrestin-AP2 inh = human beta-arrestin and AP2 interaction inhibition | FITC-arrestin peptide / GST-AP2 beads, flow cytometry; AP2 beta2 appendage carries R879A mutation | inhibition, % at 10 µM | actives 0.31% (n = 340,000) | AID 504490;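 active = inhibition above a set limit, near 3 SD of compounds lacking own fluorescence, cut at about 54% in these data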;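 note: plate controls were DMSO wells for no effect and 5 µM unlabelled arrestin peptide for full effect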
#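 test system = AP2 appendage R879A on GSH beads | buffer or medium = PBS plus Tween 20 (0.05%) and BSA (0.1%) | incubation = 12 min plus 1 h, RT | detection = bead flow cytometry, FITC channel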
# MT1-MMP act inh = MT1-MMP (human) activation inhibition; HT1080 RFP-PRO-GFP cells, GFP/RFP ratio fluorescence, overnight; percent of plate control window, DMSO zero; GFP/RFP ratio change, % at 20 µM; actives 0.061% (n = 360,000); AID 651647;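 active = GFP/RFP ratio change of at least 30% with cell ATP level not reduced by more than half and red fluorescence within 50% of control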
#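 Test system: HT1080 cells expressing an RFP-PRO-GFP fluorescent reporter construct / Compound dosing: single-point 20 µM compound, 1% DMSO / Schedule: cells overnight before dosing, compound overnight, 37 °C, 5% CO2 / Evaluation: GFP/RFP fluorescence ratio / Control set: DMSO and RFP-L50D-GFP cell wells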
# Rin1 Abl conf = confirmation of inhibitors of human Rin1-Abl interaction; AID 602124; TR-FRET Rin1-Abl binding, purified proteins; actives 49% (n = 1,300); shares compounds with Rin1 Abl inh; inhibition, % at 7.35 µM
# GFP quencher = quenches GFP fluorescence, counter-screen for Rin1-Abl inhibitors | actives 8.5% (n = 1,300) | inhibitors/quenchers counterscreen | inhibition, % at 6.75 µM | shares compounds with Rin1 Abl inh;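 note: ABL1-eGFP fusion protein alone without its partner RIN1-SBP; 0% = protein with vehicle and 100% = wells lacking protein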
# GFP quench dose = quenches GFP in dose response, Rin1-Abl counter-screen; IC50, µM; shares compounds with Rin1 Abl inh; 230 tested, under 10 active; GFP fluorescence interference/quenching counterscreen; call rule not given here;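 note: ABL1-eGFP fusion protein alone without its RIN1 binding partner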
# * = called active by the depositor; x = no result given. Shown are actives, neighbours in structure and some others; about 1.6% of the full set was active somewhere. Cut-off read from the data, not from the text of the source, unless noted: active = inhibition above about 6.5%; inactive = the rest.
SMILES,Rin1 Abl inh,SKN-1 block,TbMetRS inhib,Arrestin-AP2 inh,MT1-MMP act inh,Rin1 Abl conf,GFP quencher,others
CC(C)(C)[C@H]1C=C(C(=O)N2CCN(Cc3ccccc3)CC2)O[C@@H](OCCCCO)C1,15.7*,-5.2,-0.2,-3.2,-5.3,3.7,-0.1,
O=c1[nH]cnc(CN2CCCCC2)c1O,4.4,-9.3,-0.4,-1.7,4.0,x,x,
COc1ccc(-c2ccc(C(=O)Nc3cc(OC)c(OC)c(OC)c3)c3occc23)c(C)c1,-2.6,8.4,-0.5,x,-6.4,x,x,
CCCCCCn1c(C(C)O)nc2ccccc21 (stereo not given),20.5*,11.3,-0.3,2.3,-0.7,1.2,-0.6,
c1cc(Nc2cccc3nccnc23)c2nccnc2c1,-4.2,23.2,0.2,3.4,-49.2,x,x,
O=C(NNC(=O)c1ccccc1-n1cccc1)c1ccc(Cl)c(Cl)c1,-0.8,13.6,-0.6,3.6,-2.0,x,x,
COc1ccc(NC(=O)COC(=O)Cc2ccc(Br)cc2)cc1,-1.7,-7.1,1.5,7.0,-2.7,x,x,
N#Cc1ccc(CN2CCN(C(=O)C3CC(=O)N(c4ccc5c(c4)OCCO5)C3)CC2)cc1 (stereo not given),5.2,6.9,-0.2,x,-1.1,x,x,
COC(=O)C(C#N)(CCC(=O)c1ccccc1)CCC(=O)c1ccccc1,4.3,2.7,-0.1,x,-1.1,x,x,
O=C(Nc1cc(C(F)(F)F)ccc1F)C1Cc2c(-c3ccccc3Oc3ccccc3)ccnc2O1 (stereo not given),-3.3,15.7,0.1,x,2.0,x,x,
Cc1nc(C)n(C)c(=O)c1-c1ccccc1,39.9*,-2.9,-0.6,40.7,1.6,-1.3,0.2,
CC1OC(Oc2c(-c3cc(O)c(O)c(O)c3)oc3cc(O)cc(O)c3c2=O)C(O)C(O)C1O (stereo not given),42.3*,-3.7,0.1,0.9,4.2,45.0*,14.9*,
COc1ccc(CC(=O)NNC(=S)NC(=O)c2cccnc2)cc1,6.8*,-4.1,-0.4,10.8,1.4,0.4,1.6,
CC(=O)NC(c1ccco1)c1cc(Cl)c2cccnc2c1O (stereo not given),11.1*,13.0,-0.2,x,4.7,10.6*,3.3,
CN(C)c1ccc(C=c2c3cc([N+](=O)[O-])ccc3n3c2cc(-c2ccccc2)[n+]3C)cc1,37.1*,20.7,-0.6,26.7,106.7,3.8,35.0*,
COc1ccc2c(c1)C(=O)C1(CC2)OC1c1cccnc1 (stereo not given),-4.5,5.0,0.4,x,0.2,x,x,
CC1(c2nnc(-c3ccncc3)o2)CC(c2ccc(F)cc2)=NO1 (stereo not given),42.9*,-11.1,-0.4,0.4,-1.0,41.7*,-0.6,GFP quench dose=>67.5
CCCCSc1nnc(-c2ccc(NC(=O)CCc3ccccc3)cc2)n1C,6.2*,-11.5,-0.9,5.8,-10.4,9.0*,0.9,
O=C1C=CC(n2cc(F)c(=O)[nH]c2=O)O1 (stereo not given),0.1,-6.4,0.1,x,6.4,x,x,
O=C1CC=Nc2ccc([N+](=O)[O-])cc21,14.5*,8.5,-0.1,x,-1.9,-1.8,-0.9,
C[C@@H]1CN([C@H](C)CO)C(=O)c2cc(Br)cnc2O[C@@H]1CN(C)C(=O)C1CCOCC1,-0.8,9.2,-0.4,x,0.1,x,x,
COc1cc(N)c(C(=O)c2nccc3cc(OC)c(OC)cc23)cc1OC,-3.7,-16.7,-0.9,39.0,-1.6,x,x,
CCOc1ccc(N=Nc2ccc(O)c3ncccc23)cc1,1.7,-6.8,-1.0,35.1,13.5,x,x,
O=C(c1ccc(OC2CCN(C/C=C/c3ccccc3)CC2)cc1)N1CCCCC1,6.3*,19.0,-0.3,-1.8,-5.3,-0.1,0.1,
CCN(CC)c1ccc2cc(C(=O)NNC(=O)c3ccc(S(=O)(=O)N4CCCCC4)cc3)c(=O)oc2c1,4.7*,-1.7,-1.8,9.3,-130.5,-1.5,-0.5,
SMILES,Rin1 Abl inh,SKN-1 block,TbMetRS inhib,Arrestin-AP2 inh,MT1-MMP act inh,Rin1 Abl conf,GFP quencher,others
Cc1ccc2cc3c(NC(=O)c4cccnc4)nn(C)c3nc2c1,6.0*,40.2*,-0.2,2.2,5.6,21.2*,0.5,
Cc1ccc(C(=O)O/N=C(\N)c2ccccn2)c(Cl)c1,-1.3,-11.8,-2.5,17.1,-9.5,x,x,
CC1(c2nnc(-c3ccncc3)o2)CC(c2ccc([N+](=O)[O-])cc2)=NO1 (stereo not given),17.9*,1.6,0.0,4.8,7.7,20.6*,-0.4,
O=C(Cc1ccc(NC(=O)C2CCN(C(=O)C3CC3)CC2)cc1)Nc1ccc(C(=O)N2CCOCC2)cc1,8.9*,-8.6,-0.3,8.4,3.7,9.7*,-2.1,
O=C(Cn1cc(COc2ccccc2[N+](=O)[O-])nn1)c1ccc(O)cc1,7.7*,8.7,-0.6,13.1,0.4,-1.4,1.6,
COc1ccc(/C=C/CN2CCC(Oc3ccc(C(=O)N4CCCCC4)cc3)CC2)cc1,7.2*,0.6,-0.5,20.5,-4.6,2.8,-0.6,
O=S(=O)(c1ccc2c(c1)oc1ccccc12)N1CCOCC1,8.5*,-7.0,-2.9,2.5,-1.5,-1.0,0.9,
CSCCC(C(=O)NC(C)(C)C)n1c(-c2cccc(NC(C)=O)c2)nc2ccccc21 (stereo not given),x,-1.0,-0.5,x,-2.9,x,x,
Cc1ccc(C(=O)C(C)N2C(=O)NC(C)(c3ccccc3)C2=O)cc1 (stereo not given),7.1*,-8.4,-1.3,17.4,2.0,-1.5,0.7,
CN1CCN(C(=O)c2cccc(-c3cc(O)c4ncccc4c3)c2)CC1,26.3*,-5.9,-0.5,0.6,-5.5,33.5*,7.4*,
COc1ccccc1CN1C[C@@H]2C[C@@H](c3ccc4nsnc4c3)N3CCC[C@@]23C1=O,22.4*,-3.6,0.0,-26.5,-1.0,24.8*,-0.3,GFP quench dose=>67.5
COc1ccccc1Cc1c(-c2ccco2)nc2ccc(C)cn12,2.9,9.4,-1.0,x,-4.9,x,x,
COc1ccc(CC(=O)Oc2ccc(C)cc2Br)cc1OC,40.9*,-19.1,-0.6,19.1,10.0,51.2*,-1.7,GFP quench dose=>67.6
O=C(COC(=O)c1cnccn1)c1ccc(C2CCCCC2)cc1,0.8,5.5,-0.9,21.2,0.1,x,x,
Cc1ccc(C2N(c3cccc(Cl)c3)C(=O)N3CCCN23)cc1 (stereo not given),29.4*,6.1,0.1,2.8,-2.4,29.6*,-0.6,GFP quench dose=>67.5
Cc1ccc(S(=O)(=O)N2C[C@H]3C(=O)C[C@@H]4C(=O)N(c5ccccc5)C(=O)[C@@H]4[C@@H]3C[C@H]2c2cccc(Cl)c2)cc1,2.8,14.9,-0.4,x,6.1,x,x,
